Source: PubChem
Sampled rows, rich in hits. Any-hit rate of the full collection: about 2.7%.
PREPL inh: inhibitors of human prolyl oligopeptidase-like enzyme PREPL | 320,000 compounds, 0.68% hits | recombinant PREPL, fluorescence polarization activity-based probe | Q4J6C6 | AID 2751 | inhibition, % at 5.96 µM; in the data active means inhibition above about 43%;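 further: 0% = enzyme with DMSO and 100% = wells lacking enzyme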
HTR2A ag: mouse HTR2A agonism via beta-arrestin recruitment. P35363. CHO-K1 mHTR2A beta-arrestin complementation, luminescence; percent of 30 µM serotonin response. activation, % at 7.6 µM. 360,000 compounds, 0.66% hits;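 active means activation above a run cutoff, the mean activation of all tested compounds plus 3 SD, cut at about 14% in these data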;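 further: 0% = plate median of compound wells and 100% = 30 µM serotonin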
MC4R barr agon: human MC4R agonism via beta-arrestin | U2OS MC4R beta-arrestin complementation, luminescence; percent of melanotan II response, DMSO zero | activation, % at 8.9 µM | 360,000 compounds, 0.98% hits;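 active means activation above a per-plate cutoff, the mean activation of sample wells on that plate plus 3 SD, cut at about 8% in these data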
Target sequence (P32245 whole entry, looked up): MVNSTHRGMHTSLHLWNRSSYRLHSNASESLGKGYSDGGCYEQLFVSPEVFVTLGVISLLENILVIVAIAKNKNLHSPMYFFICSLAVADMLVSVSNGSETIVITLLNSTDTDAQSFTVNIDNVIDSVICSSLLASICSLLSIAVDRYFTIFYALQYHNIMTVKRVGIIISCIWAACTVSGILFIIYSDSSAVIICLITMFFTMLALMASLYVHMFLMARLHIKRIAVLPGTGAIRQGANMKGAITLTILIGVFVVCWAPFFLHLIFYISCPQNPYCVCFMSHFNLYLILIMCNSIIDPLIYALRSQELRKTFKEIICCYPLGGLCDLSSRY
MC4R antag cAMP: blocks human MC4R cAMP signaling; P32245; MC4R-expressing cells, MTII-stimulated cAMP, LANCE TR-FRET; inhibition, % at 6.5 µM; 360,000 compounds, 0.48% hits;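 active means inhibition above its plate's cutoff, the mean of tested wells on that plate plus 3 SD, cut at about 29% in these data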;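 further: 0% = Melanotan II alone and 100% = Melanotan II plus saturating MCL0020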
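Material: human MC4R-expressing U2OS cells. Probe or stimulus: Melanotan II challenge. Dosing: 6.5 µM single dose. Times: 30-min compound, 1-h challenge, 1-h detection, room temperature. Technique: TR-FRET with Eu-cAMP and labeled anti-cAMP, 671 nm. Replication: singlicate.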
NTR1 ag: agonists of human neurotensin receptor NTR1; NTR1-U2OS beta-arrestin-GFP spot imaging, agonist mode; activation, % at 20 µM; 330,000 compounds, 0.17% hits; AID 493036;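 active means activation at or above 40% of the spot to cytoplasm intensity ratio, with at least 20 cells analyzed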;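 further: 0% = DMSO without peptide and 100% = 100 nM NTR1 peptide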
Target sequence (P30989 whole entry, looked up): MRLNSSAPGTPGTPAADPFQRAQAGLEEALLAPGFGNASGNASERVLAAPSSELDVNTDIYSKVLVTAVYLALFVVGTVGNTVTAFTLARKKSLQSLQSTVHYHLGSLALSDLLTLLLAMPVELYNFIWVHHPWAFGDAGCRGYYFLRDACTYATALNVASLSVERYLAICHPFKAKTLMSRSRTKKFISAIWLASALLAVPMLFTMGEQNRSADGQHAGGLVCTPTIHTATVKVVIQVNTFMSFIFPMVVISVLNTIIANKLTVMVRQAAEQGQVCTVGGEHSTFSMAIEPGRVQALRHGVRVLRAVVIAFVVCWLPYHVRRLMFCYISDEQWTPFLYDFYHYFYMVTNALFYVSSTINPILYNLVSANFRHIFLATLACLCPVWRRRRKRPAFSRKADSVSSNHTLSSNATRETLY
Hep lipid drop: modulators of hepatic lipid droplet formation. AML12 mouse hepatocytes, oleate lipid droplets, BODIPY imaging. inhibition, % at 6.5 µM. 240,000 compounds, 0.4% hits. AID 1656;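 active means lipid droplet intensity inhibited by at least 50%, with more than 500 cells counted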
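Test system: AML12 mouse liver cells; schedule: overnight exposure; technique: high-content imaging of BODIPY-stained droplets and DAPI nuclei; read-out: % inhibition of corrected integrated BODIPY droplet signal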
NTR1 ag conf: confirmation of agonists of human NTR1. 480 compounds, 38% hits. activation, % at 20 µM. shares compounds with NTR1 ag. AID 504550. NTR1-U2OS beta-arrestin-GFP translocation imaging;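 active means mean activation at 20 µM of at least 40%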;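 further: 0% = DMSO without peptide and 100% = 100 nM NTR1 peptide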
U2OS cAMP counter: U2OS forskolin cAMP inhibition counter-screen; inhibition, % at 6.5 µM; 1,600 compounds, 26% hits; parental U2OS, LANCE TR-FRET; AID 602193; shares compounds with MC4R antag cAMP;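 active means mean inhibition over triplicates above the low-control well mean plus 3 SD, set per campaign, cut at about 13% in these data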;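 further: signal is single emission at 671 nm which falls as cellular cAMP rises; 0% = forskolin-stimulated wells and 100% = buffer without forskolin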
MC4R antag conf: human MC4R cAMP antagonism confirmation | shares compounds with MC4R antag cAMP | MC4R-expressing cells, MTII-stimulated cAMP, TR-FRET | inhibition, % at 6.5 µM | 1,600 compounds, 27% hits | AID 602195; in the data active means inhibition above about 29%;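 further: 0% = agonist stimulated wells alone and 100% = agonist stimulated wells plus saturating reference antagonist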
MC4R barr conf: human MC4R beta-arrestin agonism confirmation; shares compounds with MC4R barr agon; U2OS MC4R beta-arrestin recruitment, luminescence; scaled DMSO 0%, Melanotan II 100%; activation, % at 8.9 µM; 2,400 compounds, 31% hits; AID 602192;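 active means mean activation across replicates above the hit cutoff set in the earlier primary screen, cut at about 8% in these data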
MOR-DOR barr ag: counter-screen for MC4R agonists: agonists of mu-delta opioid heterodimer | shares compounds with MC4R barr agon | U2OS PathHunter beta-arrestin, beta-gal luminescence; percent of deltorphin B response, DMSO zero | activation, % at 9.2 µM | 2,400 compounds, 5.8% hits;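 active means mean activation across replicates exceeds the hit threshold derived in the earlier primary screen, cut at about 18% in these data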;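 further: 100% = deltorphin B at 0.9 µM final and 0% = DMSO alone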
OPRM1 ag: activates human mu opioid receptor in HTR2A counterscreen; activation, % at 9.3 µM; shares compounds with HTR2A ag; AID 624380; 2,300 compounds, 5.3% hits; U2OS OPRM1 beta-arrestin PathHunter, luminescence; DMSO 0%, DAMGO 9.3 µM 100%;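 active means mean activation above the mean of DMSO-only wells plus 3 SD, cut at about 0.5% in these data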
HTR2A ag conf: mouse HTR2A agonism confirmed. shares compounds with HTR2A ag. CHO-K1 PathHunter beta-arrestin recruitment, luminescence; DMSO 0%, 30 µM serotonin 100%. activation, % at 7.6 µM. 2,300 compounds, 19% hits. AID 624381;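 active means mean activation across triplicates above the hit threshold derived in the original primary screen, cut at about 15% in these data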
Starred values were filed as active, the others as inactive; x = not tested or not shown.

SMILES | PREPL inh | HTR2A ag | MC4R barr agon | MC4R antag cAMP | NTR1 ag | Hep lipid drop | U2OS cAMP counter | MC4R antag conf | others
C=C1CCN([C@@H](Cc2ccccc2)C(=O)NCc2ccc(Cl)cc2)S(=O)(=O)c2ccccc21 | 0 | -6 | 1 | 10 | -1 | x | x | x
COc1cc(CNCc2ccc(OC)cc2OC)cc(OC)c1 | 4 | -6 | 2 | 6 | 2 | -1 | x | x
CC(=O)Nc1cccc(NC(=O)CSc2ncc(C(=O)Nc3ccccc3)c(=O)n2C)c1 | -8 | -2 | -4 | 30* | 4 | x | 0 | 20
COc1ccc(NC(=O)c2oc3ccccc3c2NC(=O)C2CC2)c(OC)c1 | -5 | -2 | 3 | -1 | 16 | 0 | x | x
COC(=O)c1sc2ccccc2c1N | 4 | 0 | -1 | 7 | 13 | -9 | x | x
CCOC(=O)c1csc(NC(=O)C2=COCCO2)n1 | -2 | -2 | 0 | 11 | 0 | -16 | x | x
CCCCCC(=O)Nc1cccc(C2=NOC3(C2)C[C@H](C(N)=O)N(C(=O)COc2ccc(Cl)cc2)C3)c1 (some centres not stated) | -3 | 22* | -1 | 8 | 42* | x | x | x | NTR1 ag conf=5;OPRM1 ag=0;HTR2A ag conf=7
Oc1ccc(C[C@@H]2CNC(=S)N2CCCCC2CCCCC2)cc1 | 9 | 2 | 14* | 1 | 44* | 2 | x | x | NTR1 ag conf=32;MC4R barr conf=11*;MOR-DOR barr ag=3
Cn1ccnc1Sc1cc(NCCCO)c([N+](=O)[O-])c2nonc12 | 5 | -6 | -4 | -28 | 45* | 9 | x | x | NTR1 ag conf=72*
COC(CNC(=O)c1c[nH]c2ccc(S(=O)(=O)N(C)c3ccc(F)cc3)cc2c1=O)OC | -1 | -4 | -1 | -1 | 2 | 7 | x | x
Oc1ccc(/C=N/Nc2nc(-c3ccc(Cl)cc3)cc(C(F)(F)F)n2)cc1 | 25 | -4 | 14* | 6 | 61* | -8 | x | x | NTR1 ag conf=15
COc1cccc(C(=O)N2CCCN(C)CC2)c1OC | -3 | 5 | 1 | 0 | 0 | 0 | x | x
CSc1nnc(NC(=O)C23CC4CC(CC(C4)C2)C3)s1 | -2 | -1 | -2 | 12 | 52* | 8 | x | x | NTR1 ag conf=53*
CCOc1ccc(OCCn2c(S(=O)(=O)O)nc3c(N)ncnc32)cc1 | x | 9 | -1 | 4 | -1 | -2 | x | x
COC(=O)Cn1nc(-c2ccccc2)n(-c2ccccc2)c1=S | -3 | 1 | 0 | 2 | 1 | x | x | x
CC(C)Cn1c(N)c(C(=O)CSc2cc(Cl)ccc2Cl)c(=O)n(C)c1=O | 8 | x | x | x | 48* | -17 | x | x | NTR1 ag conf=47*
O=C(/C=C/c1cccc(Cl)c1)c1nc2ccccc2[nH]1 | 1 | -7 | -4 | 14 | 42* | x | x | x | NTR1 ag conf=72*
O=C(O)c1ccc2nc(-c3ccco3)c(-c3ccco3)nc2c1 | x | -3 | -3 | -13 | 1 | 4 | x | x
COc1cc([N+](=O)[O-])cc(/C=N/NC(=O)Cn2nccc2C)c1O | 5 | -19 | -2 | 29* | 0 | 36 | -6 | -14
COC(=O)COc1ccc(NC(=O)Cn2nc(-c3ccccc3)c3ccccc3c2=O)cc1 | -2 | 11 | 0 | 29* | 61* | 2 | 19* | 38* | NTR1 ag conf=15
O=C(NCCO)C(=O)NCC1OCCCN1S(=O)(=O)c1cccs1 (configuration not stated) | -3 | 4 | 1 | -1 | 2 | 3 | x | x
COc1ccccc1-c1cc(SC)c(C#N)c(=O)o1 | 3 | -1 | -2 | 50* | 2 | -11 | 23* | 38*
Cc1sc2nc(C)n(/N=C/c3ccc(O)cc3O)c(=O)c2c1C | 2 | 6 | 0 | -10 | 4 | -13 | x | x
Cc1ccc(-c2nn(-c3ccccc3)cc2C=C2SC(=S)N(CCS(=O)(=O)O)C2=O)cc1 | x | 3 | 1 | -7 | x | x | x | x
Cc1c(NS(=O)(=O)c2cc(C(=O)N3CCCC(C)C3)ccc2Cl)c(=O)n(-c2ccccc2)n1C (configuration not stated) | 12 | 1 | -1 | 3 | -1 | x | x | x
SMILES | PREPL inh | HTR2A ag | MC4R barr agon | MC4R antag cAMP | NTR1 ag | Hep lipid drop | U2OS cAMP counter | MC4R antag conf | others
CC(C)OC(=O)CNc1n[nH]c(=S)[nH]c1=O | x | 1 | 0 | 41* | x | -44 | 3 | 13
CC(C)CNC(=O)COc1cccc(C(=O)NCc2ccccc2)c1 | 0 | -1 | 1 | -4 | -2 | -11 | x | x
CCn1c(C)nc2cc(C(=O)N/N=C(\C)c3ccc(OC)cc3O)ccc21 | x | -3 | 1 | 34* | x | -3 | 4 | 1
Cc1ccc(C(=O)Nc2nnc(NC(=S)Nc3ccccc3)s2)cc1 | 3 | 7 | -3 | -2 | 73* | 21 | x | x | NTR1 ag conf=58*
c1ccc(-c2noc(CN3CCCC(OCc4ccccn4)C3)n2)cc1 (configuration not stated) | -41 | 5 | 0 | 31* | 1 | -6 | 1 | 5
COc1ccc(C)cc1NC(=O)C1CCN(C(=O)Cc2ccccc2)CC1 | 6 | 2 | 1 | -5 | 0 | 13 | x | x
